# Assay results reported in ChEMBL document CHEMBL5058577, “EUbOPEN Chemogenomics Library 2 (Multiplex)” (2022).
# Test system: Fibroblast
# Experiment: Multiplex assay against human fibroblast
# Format: toxicity, cell-based
# Summary of the method: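 Per cents of healthy-nucleus cells form the tubulin, mitochondrial-mass and membrane-permeability phenotype values. Live cells were stained at seeding with Hoechst33342, BioTracker Green Microtubule Cytoskeleton Dye, MitoTracker Red and Annexin V Alexa Fluor 680. After compound addition they were imaged on a CQ1 microscope at 37°C and 5% CO2, and CellPathfinder machine-learning gating split them into Hoechst high-intensity objects or normal cells, normal cells into healthy, pyknosed or fragmented nuclei, and pyknosed cells into mitotic or apoptotic.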
# [1] = 12 h, 1 µM, compound concentration 1 uM, replicate 1
# [2] = 12 h, 1 µM, compound concentration 1 uM, replicate 2
# [3] = 12 h, 10 µM, compound concentration 10 uM, replicate 1
# [4] = 12 h, 10 µM, compound concentration 10 uM, replicate 2
# [5] = 24 h, 1 µM, compound concentration 1 uM, replicate 1
# [6] = 24 h, 1 µM, compound concentration 1 uM, replicate 2
# [7] = 24 h, 10 µM, compound concentration 10 uM, replicate 1
# [8] = 24 h, 10 µM, compound concentration 10 uM, replicate 2
# [9] = 48 h, 1 µM, compound concentration 1 uM, replicate 1
# [10] = 48 h, 1 µM, compound concentration 1 uM, replicate 2
# [11] = 48 h, 10 µM, compound concentration 10 uM, replicate 1
# [12] = 48 h, 10 µM, compound concentration 10 uM, replicate 2
compound,measurement,setting,value
Cc1c(CC(=O)O)c2cccnc2n1Cc1ccc(S(C)(=O)=O)cc1C(F)(F)F [FEVIPIPRANT],Population Apoptotic (%),[1],44%
same,Population Fragmented Nuclei (%),[1],22%
same,Population Healthy Nuclei (%),[1],60%
same,Population Hoechst High Intensity Objects (%),[1],3%
same,Population Membrane Permeable-Phenotype (%),[1],1%
same,Population Mitochondria Different-Phenotype (%),[1],3%
same,Population Mitotic Cells (%),[1],55%
same,Population Normal (%),[1],96%
same,Population Pyknosed Nuclei (%),[1],18%
same,Population Tubulin-Different-Phenotype (%),[1],20%
same,Total Cell Count,[1],156
same,Population Apoptotic (%),[2],25%
same,Population Fragmented Nuclei (%),[2],33%
same,Population Healthy Nuclei (%),[2],48%
same,Population Membrane Permeable-Phenotype (%),[2],13%
same,Population Mitochondria Different-Phenotype (%),[2],12%
same,Population Mitotic Cells (%),[2],74%
same,Population Pyknosed Nuclei (%),[2],17%
same,Population Tubulin-Different-Phenotype (%),[2],56%
same,Population Apoptotic (%),[3],34%
same,Population Fragmented Nuclei (%),[3],10%
same,Population Healthy Nuclei (%),[3],71%
same,Population Hoechst High Intensity Objects (%),[3],3%
same,Population Membrane Permeable-Phenotype (%),[3],1%
same,Population Mitochondria Different-Phenotype (%),[3],4%
same,Population Mitotic Cells (%),[3],65%
same,Population Normal (%),[3],96%
same,Population Pyknosed Nuclei (%),[3],17%
same,Population Tubulin-Different-Phenotype (%),[3],25%
same,Total Cell Count,[3],132
same,Population Apoptotic (%),[4],22%
same,Population Fragmented Nuclei (%),[4],21%
same,Population Healthy Nuclei (%),[4],54%
same,Population Hoechst High Intensity Objects (%),[4],5%
same,Population Membrane Permeable-Phenotype (%),[4],9%
same,Population Mitochondria Different-Phenotype (%),[4],6%
same,Population Mitotic Cells (%),[4],77%
same,Population Normal (%),[4],94%
same,Population Pyknosed Nuclei (%),[4],23%
same,Population Tubulin-Different-Phenotype (%),[4],55%
same,Total Cell Count,[4],139
same,Population Apoptotic (%),[5],55%
same,Population Fragmented Nuclei (%),[5],14%
same,Population Healthy Nuclei (%),[5],66%
same,Population Hoechst High Intensity Objects (%),[5],3%
same,Population Membrane Permeable-Phenotype (%),[5],1%
same,Population Mitochondria Different-Phenotype (%),[5],5%
same,Population Mitotic Cells (%),[5],44%
same,Population Normal (%),[5],96%
same,Population Pyknosed Nuclei (%),[5],19%
same,Population Tubulin-Different-Phenotype (%),[5],23%
same,Total Cell Count,[5],156
same,Population Apoptotic (%),[6],52%
same,Population Fragmented Nuclei (%),[6],35%
same,Population Healthy Nuclei (%),[6],47%
same,Population Membrane Permeable-Phenotype (%),[6],4%
same,Population Mitochondria Different-Phenotype (%),[6],8%
same,Population Mitotic Cells (%),[6],48%
same,Population Pyknosed Nuclei (%),[6],17%
same,Population Tubulin-Different-Phenotype (%),[6],50%
same,Total Cell Count,[6],150
same,Population Apoptotic (%),[7],57%
same,Population Fragmented Nuclei (%),[7],16%
same,Population Healthy Nuclei (%),[7],67%
same,Population Hoechst High Intensity Objects (%),[7],1%
same,Population Membrane Permeable-Phenotype (%),[7],1%
same,Population Mitochondria Different-Phenotype (%),[7],2%
same,Population Mitotic Cells (%),[7],42%
same,Population Normal (%),[7],98%
same,Population Pyknosed Nuclei (%),[7],16%
same,Population Tubulin-Different-Phenotype (%),[7],24%
same,Total Cell Count,[7],130
same,Population Apoptotic (%),[8],31%
same,Population Fragmented Nuclei (%),[8],22%
same,Population Healthy Nuclei (%),[8],55%
same,Population Hoechst High Intensity Objects (%),[8],7%
same,Population Membrane Permeable-Phenotype (%),[8],5%
same,Population Mitochondria Different-Phenotype (%),[8],5%
same,Population Mitotic Cells (%),[8],68%
same,Population Normal (%),[8],92%
same,Population Pyknosed Nuclei (%),[8],21%
same,Population Tubulin-Different-Phenotype (%),[8],52%
same,Total Cell Count,[8],146
same,Population Apoptotic (%),[9],65%
same,Population Fragmented Nuclei (%),[9],16%
same,Population Healthy Nuclei (%),[9],67%
same,Population Hoechst High Intensity Objects (%),[9],5%
same,Population Membrane Permeable-Phenotype (%),[9],0%
same,Population Mitochondria Different-Phenotype (%),[9],4%
same,Population Mitotic Cells (%),[9],35%
same,Population Normal (%),[9],94%
same,Population Pyknosed Nuclei (%),[9],16%
same,Population Tubulin-Different-Phenotype (%),[9],16%
same,Total Cell Count,[9],132
same,Population Apoptotic (%),[10],63%
same,Population Fragmented Nuclei (%),[10],39%
same,Population Healthy Nuclei (%),[10],47%
same,Population Hoechst High Intensity Objects (%),[10],6%
same,Population Membrane Permeable-Phenotype (%),[10],4%
same,Population Mitochondria Different-Phenotype (%),[10],8%
same,Population Mitotic Cells (%),[10],36%
same,Population Normal (%),[10],93%
same,Population Pyknosed Nuclei (%),[10],12%
same,Population Tubulin-Different-Phenotype (%),[10],47%
same,Total Cell Count,[10],157
same,Population Apoptotic (%),[11],73%
same,Population Fragmented Nuclei (%),[11],22%
same,Population Healthy Nuclei (%),[11],62%
same,Population Hoechst High Intensity Objects (%),[11],2%
same,Population Membrane Permeable-Phenotype (%),[11],0%
same,Population Mitochondria Different-Phenotype (%),[11],3%
same,Population Mitotic Cells (%),[11],26%
same,Population Normal (%),[11],97%
same,Population Pyknosed Nuclei (%),[11],14%
same,Population Tubulin-Different-Phenotype (%),[11],29%
same,Total Cell Count,[11],132
same,Population Apoptotic (%),[12],58%
same,Population Fragmented Nuclei (%),[12],32%
same,Population Healthy Nuclei (%),[12],53%
same,Population Membrane Permeable-Phenotype (%),[12],3%
same,Population Mitochondria Different-Phenotype (%),[12],2%
same,Population Mitotic Cells (%),[12],41%
same,Population Tubulin-Different-Phenotype (%),[12],52%
same,Total Cell Count,[12],171
